Test results reported in ChEMBL document CHEMBL5131416, “Solid-phase synthesis and biological evaluation of piperazine-based novel bacterial topoisomerase inhibitors” (Bioorg Med Chem Lett, 2022).
“And” between values parts separate entries of the source, which are not always exact repeats. Identical values can stand only once.

Key:
[1] = molecular target: Topoisomerase IV (Staphylococcus aureus, UniProt P0C1S7+P0C1U9); experiment: Inhibition of Staphylococcus aureus topoisomerase 4 using pNO1 plasmid DNA as substrate incubated for 30 mins by fluorescence based microtiter plate reader assay; format: protein-complex assay
[2] = molecular target: DNA gyrase (Staphylococcus aureus, UniProt P0A0K8+P20831); experiment: Inhibition of Staphylococcus aureus DNA gyrase supercoiling activity using pNO1 plasmid DNA as substrate incubated for 30 mins by fluorescence based microtiter plate reader assay; format: protein-complex assay
[3] = system: Staphylococcus aureus; experiment: Antibacterial activity against methicillin-resistant Staphylococcus aureus CC398 assessed as inhibition of bacterial growth by broth microdilution method; format: functional
[4] = system: Staphylococcus aureus; experiment: Antibacterial activity against methicillin-susceptible Staphylococcus aureus NCTC 8325-4 assessed as inhibition of bacterial growth by broth microdilution method; format: functional
[5] = molecular target: Voltage-gated inwardly rectifying potassium channel KCNH2 (Homo sapiens, UniProt Q12809); experiment: Inhibition of hERG by fluorescence polarization assay; format: toxicity
Outline: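 hERG inhibition was measured with a commercial Predictor hERG fluorescence-polarization kit.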

[6] = molecular target: DNA gyrase (Escherichia coli, UniProt P0AES4+P0AES6); experiment: Inhibition of Escherichia coli DNA gyrase by fluorescence based microtiter plate reader assay; format: protein-complex assay
[7] = Staphylococcus aureus, CC398, read-out: MIC
[8] = Staphylococcus aureus, NCTC 8325-4, read-out: MIC

DNA gyrase (Staphylococcus aureus, UniProt P0A0K8+P20831), sequence (P0A0K8 whole entry): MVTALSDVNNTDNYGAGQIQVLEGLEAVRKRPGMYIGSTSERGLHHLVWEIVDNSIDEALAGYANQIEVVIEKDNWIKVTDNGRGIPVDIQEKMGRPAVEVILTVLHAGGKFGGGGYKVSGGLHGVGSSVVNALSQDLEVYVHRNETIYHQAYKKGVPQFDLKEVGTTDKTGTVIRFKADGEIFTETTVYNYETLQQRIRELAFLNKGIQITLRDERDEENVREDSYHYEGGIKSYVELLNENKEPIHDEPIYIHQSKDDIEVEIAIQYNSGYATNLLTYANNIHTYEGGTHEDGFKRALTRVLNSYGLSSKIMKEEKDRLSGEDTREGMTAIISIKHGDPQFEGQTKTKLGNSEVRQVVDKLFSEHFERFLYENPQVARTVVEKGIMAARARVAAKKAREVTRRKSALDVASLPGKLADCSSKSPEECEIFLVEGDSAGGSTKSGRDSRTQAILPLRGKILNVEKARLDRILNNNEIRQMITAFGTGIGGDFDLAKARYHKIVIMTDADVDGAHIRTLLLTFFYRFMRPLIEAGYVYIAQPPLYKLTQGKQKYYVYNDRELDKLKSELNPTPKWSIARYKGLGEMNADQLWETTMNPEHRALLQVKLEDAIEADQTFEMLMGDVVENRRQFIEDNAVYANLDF
DNA gyrase (Staphylococcus aureus, UniProt P0A0K8+P20831), sequence (P20831 whole entry): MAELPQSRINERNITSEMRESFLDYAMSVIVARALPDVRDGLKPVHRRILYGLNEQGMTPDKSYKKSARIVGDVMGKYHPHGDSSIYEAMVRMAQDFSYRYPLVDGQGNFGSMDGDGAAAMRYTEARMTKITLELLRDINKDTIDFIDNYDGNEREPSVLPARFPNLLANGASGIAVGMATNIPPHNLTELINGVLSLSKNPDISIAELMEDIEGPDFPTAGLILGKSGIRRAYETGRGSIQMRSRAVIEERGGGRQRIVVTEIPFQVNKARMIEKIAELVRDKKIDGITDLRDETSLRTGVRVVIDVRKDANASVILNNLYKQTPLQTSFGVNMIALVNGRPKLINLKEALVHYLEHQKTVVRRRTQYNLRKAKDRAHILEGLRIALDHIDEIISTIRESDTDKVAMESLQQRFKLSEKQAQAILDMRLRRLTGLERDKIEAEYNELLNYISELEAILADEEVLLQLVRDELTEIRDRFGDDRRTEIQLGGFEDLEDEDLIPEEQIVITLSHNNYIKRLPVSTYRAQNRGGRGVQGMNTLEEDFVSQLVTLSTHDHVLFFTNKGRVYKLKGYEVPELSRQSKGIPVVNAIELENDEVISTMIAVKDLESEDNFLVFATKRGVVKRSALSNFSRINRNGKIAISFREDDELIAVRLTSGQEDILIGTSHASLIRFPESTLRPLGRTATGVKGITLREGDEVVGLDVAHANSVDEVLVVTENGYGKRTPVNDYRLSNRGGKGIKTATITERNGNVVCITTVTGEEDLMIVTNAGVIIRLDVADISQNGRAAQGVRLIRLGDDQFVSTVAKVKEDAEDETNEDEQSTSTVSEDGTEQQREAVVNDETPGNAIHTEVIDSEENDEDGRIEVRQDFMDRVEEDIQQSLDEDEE
Voltage-gated inwardly rectifying potassium channel KCNH2, sequence (Q12809 whole entry): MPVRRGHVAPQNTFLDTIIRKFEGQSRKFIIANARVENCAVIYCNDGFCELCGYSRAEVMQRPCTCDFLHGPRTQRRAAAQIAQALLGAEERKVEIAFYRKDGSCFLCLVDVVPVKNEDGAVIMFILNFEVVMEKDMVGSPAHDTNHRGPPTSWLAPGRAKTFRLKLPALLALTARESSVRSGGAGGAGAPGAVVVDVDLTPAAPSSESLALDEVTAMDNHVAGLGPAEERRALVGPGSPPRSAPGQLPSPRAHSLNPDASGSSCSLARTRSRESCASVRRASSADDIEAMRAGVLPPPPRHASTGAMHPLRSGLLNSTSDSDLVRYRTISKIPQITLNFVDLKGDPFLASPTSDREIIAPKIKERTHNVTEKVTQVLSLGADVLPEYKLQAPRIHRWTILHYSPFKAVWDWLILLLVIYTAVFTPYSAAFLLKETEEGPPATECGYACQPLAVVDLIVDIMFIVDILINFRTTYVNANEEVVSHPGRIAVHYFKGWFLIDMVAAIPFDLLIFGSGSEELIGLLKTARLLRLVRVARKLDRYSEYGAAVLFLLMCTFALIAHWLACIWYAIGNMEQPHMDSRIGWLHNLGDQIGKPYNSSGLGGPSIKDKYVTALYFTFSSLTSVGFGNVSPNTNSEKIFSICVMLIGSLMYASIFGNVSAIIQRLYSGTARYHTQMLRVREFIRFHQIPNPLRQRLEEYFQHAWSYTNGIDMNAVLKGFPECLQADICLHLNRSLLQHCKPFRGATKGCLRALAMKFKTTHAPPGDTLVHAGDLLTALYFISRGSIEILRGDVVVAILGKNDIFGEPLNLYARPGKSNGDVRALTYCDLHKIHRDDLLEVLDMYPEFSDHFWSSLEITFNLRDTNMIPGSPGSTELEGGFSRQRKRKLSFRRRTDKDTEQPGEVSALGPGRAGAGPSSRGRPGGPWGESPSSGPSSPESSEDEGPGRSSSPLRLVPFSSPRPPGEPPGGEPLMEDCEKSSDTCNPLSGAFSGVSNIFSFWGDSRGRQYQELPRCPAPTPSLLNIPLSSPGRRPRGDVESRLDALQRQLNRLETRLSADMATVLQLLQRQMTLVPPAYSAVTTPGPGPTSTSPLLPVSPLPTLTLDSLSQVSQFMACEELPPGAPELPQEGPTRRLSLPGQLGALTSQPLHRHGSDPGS
Topoisomerase IV, sequence (P0C1U9 whole entry): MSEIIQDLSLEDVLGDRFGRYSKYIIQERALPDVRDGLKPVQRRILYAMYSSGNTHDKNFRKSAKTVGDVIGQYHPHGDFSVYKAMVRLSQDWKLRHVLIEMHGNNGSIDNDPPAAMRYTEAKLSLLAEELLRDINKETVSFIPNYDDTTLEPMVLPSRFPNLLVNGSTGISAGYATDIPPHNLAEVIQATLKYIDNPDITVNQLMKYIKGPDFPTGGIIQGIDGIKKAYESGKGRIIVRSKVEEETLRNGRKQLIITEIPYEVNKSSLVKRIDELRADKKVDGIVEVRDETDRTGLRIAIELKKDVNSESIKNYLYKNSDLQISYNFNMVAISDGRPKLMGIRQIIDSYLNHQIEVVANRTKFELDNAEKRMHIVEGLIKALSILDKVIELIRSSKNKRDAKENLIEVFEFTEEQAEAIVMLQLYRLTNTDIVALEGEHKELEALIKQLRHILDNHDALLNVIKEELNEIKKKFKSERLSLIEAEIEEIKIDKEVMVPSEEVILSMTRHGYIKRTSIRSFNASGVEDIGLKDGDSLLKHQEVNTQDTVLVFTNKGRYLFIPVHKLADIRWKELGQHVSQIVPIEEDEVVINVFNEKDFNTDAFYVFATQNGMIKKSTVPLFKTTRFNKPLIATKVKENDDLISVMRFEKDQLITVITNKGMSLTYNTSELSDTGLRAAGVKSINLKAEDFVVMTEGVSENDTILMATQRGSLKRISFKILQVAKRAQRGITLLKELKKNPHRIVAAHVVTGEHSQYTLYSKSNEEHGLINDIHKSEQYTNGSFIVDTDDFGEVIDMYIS
Topoisomerase IV, sequence (P0C1S7 whole entry): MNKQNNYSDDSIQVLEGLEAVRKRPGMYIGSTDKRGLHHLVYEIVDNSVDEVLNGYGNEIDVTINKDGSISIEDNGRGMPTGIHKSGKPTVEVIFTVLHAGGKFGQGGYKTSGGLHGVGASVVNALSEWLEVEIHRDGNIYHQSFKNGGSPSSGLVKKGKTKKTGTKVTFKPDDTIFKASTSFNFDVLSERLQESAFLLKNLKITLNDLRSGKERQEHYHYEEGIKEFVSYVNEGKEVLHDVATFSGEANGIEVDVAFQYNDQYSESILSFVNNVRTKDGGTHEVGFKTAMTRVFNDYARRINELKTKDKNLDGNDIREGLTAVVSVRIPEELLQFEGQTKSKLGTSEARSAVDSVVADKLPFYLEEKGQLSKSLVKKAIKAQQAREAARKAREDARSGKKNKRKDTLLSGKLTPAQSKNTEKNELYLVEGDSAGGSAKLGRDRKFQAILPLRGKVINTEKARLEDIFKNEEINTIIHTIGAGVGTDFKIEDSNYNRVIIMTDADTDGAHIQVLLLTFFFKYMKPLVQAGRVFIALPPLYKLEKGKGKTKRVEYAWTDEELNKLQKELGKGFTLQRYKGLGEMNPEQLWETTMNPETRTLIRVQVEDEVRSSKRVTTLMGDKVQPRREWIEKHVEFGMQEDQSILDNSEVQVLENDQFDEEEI

Structure (SMILES)	IC50 [1] [µM]	IC50 [2] [µM]	MIC [3, 7]	MIC [4, 8]	EC50 [5] [µM]	MIC [3]	IC50 [6] [µM]	MIC [4] [µg/mL]
COc1ccc2ncc(F)c(C#CCN3CCN(CCSc4cccs4)C[C@@H]3C(=O)O)c2c1	2.47	0.48	12.5 µg/mL and 25.7 µM	51.5 µM and 25 µg/mL	< 30			
COc1ccc2ncc(F)c(C(O)CCN3CCN(CCSc4cccs4)C[C@@H]3C(=O)O)c2c1 (mixture of isomers; 19)				24.7 µM and 12.5 µg/mL	< 30	0.8 ug ml-1 and 1.6 uM		
COc1ccc2ncc(F)c(CCCN3CCN(CCSc4cccs4)C[C@@H]3C(N)=O)c2c1				1.6 µM and 0.8 µg/mL	2			
COc1ccc2ncc(F)c(CCCN3CCN(CCCCc4ccccc4)C[C@@H]3C(=O)O)c2c1	3.82	0.37	3.1 µg/mL and 6.5 µM	12.9 µM and 6.2 µg/mL	21			
COc1ccc2ncc(F)c(CCCN3CCN(C/C=C/c4cc(F)ccc4F)C[C@@H]3C(=O)O)c2c1	2.41	0.28	0.1 µg/mL and 0.2 µM	0.4 µM and 0.2 µg/mL	25		6.46	
COc1ccc2ncc(F)c(CCCN3CCN(C(=O)CSc4cccs4)C[C@@H]3C(=O)O)c2c1			> 50 µg/mL and > 99.3 µM	> 99.3 µM and > 50 µg/mL	7			
COc1ccc2ncc(F)c([C@@H](O)CC[C@@H]3CCN(CCSc4cccs4)C[C@@H]3C(=O)O)c2c1	8.8	0.34	0.2 µg/mL and 0.4 µM	0.8 µM and 0.4 µg/mL	24		3.9	
COc1ccc2ncc(F)c(CCCN3CCN(Cc4ccccc4)C[C@@H]3C(=O)O)c2c1				> 114 µM and > 50 µg/mL	25			
COc1ccc2ncc(F)c(CCCN3CCN(C(=O)CCc4ccccc4)C[C@@H]3C(=O)O)c2c1			> 50 µg/mL and > 104 µM	> 104 µM and > 50 µg/mL				
COC(=O)[C@@H]1CN(CCSc2cccs2)CCN1CCCc1c(F)cnc2ccc(OC)cc12			> 50 µg/mL and > 99.3 µM	> 99.3 µM and > 50 µg/mL	4			
COc1ccc2ncc(F)c(CCCN3CCN(CCCc4ccccc4)C[C@@H]3C(=O)O)c2c1	10.2	0.46	0.4 µg/mL and 0.9 µM	1.7 µM and 0.8 µg/mL	17			
COc1ccc2ncc(F)c(C(O)CCN3CCN(CCSc4cccs4)C[C@@H]3C(=O)O)c2c1 (mixture of isomers; 20)						6.2 ug ml-1 and 12.3 uM		12.5
COc1ccc2ncc(F)c(CCCN3CCN(CCSc4cccs4)[C@@H](C(=O)O)C3)c2c1			1.6 µg/mL and 3.3 µM	6.3 µM and 3.1 µg/mL	< 30			
COC(=O)[C@H]1CN(CCSc2cccs2)CCN1CCCc1c(F)cnc2ccc(OC)cc12		300	> 50 µg/mL and > 99.3 µM	> 99.3 µM and > 50 µg/mL	2		18.4	
COc1ccc2ncc(F)c(CCCN3CCN(CCc4ccccc4)C[C@@H]3C(=O)O)c2c1	12.6	0.54	3.1 µg/mL and 6.9 µM	14 µM and 6.3 µg/mL	87			
COc1ccc2ncc(F)c(CCCN3CCN(CCSc4cccs4)C[C@H]3C(=O)O)c2c1			1.6 µg/mL and 3.3 µM	6.3 µM and 3.1 µg/mL	26			
COc1ccc2ncc(F)c(/C=C\CN3CCN(CCSc4cccs4)C[C@@H]3C(=O)O)c2c1	9.92	0.28	3.1 µg/mL and 6.4 µM	25.6 µM and 12.5 µg/mL	< 30			
COc1ccc2ncc(F)c(CCCN3CCN(C/C=C/c4ccccc4)C[C@@H]3C(=O)O)c2c1	3.36	0.19	0.2 µg/mL and 0.4 µM	1.7 µM and 0.8 µg/mL	38			
COc1ccc2ncc(F)c(CCCN3CCN(C(=O)CSc4ccccc4)C[C@@H]3C(=O)O)c2c1				> 100 µM and > 50 µg/mL	< 30			
COc1ccc2ncc(F)c(CCCN3CCN(CCSc4cccs4)C[C@@H]3C(=O)O)c2c1	7.64	0.37	0.2 µg/mL and 0.4 µM	0.8 µM and 0.4 µg/mL	17		5.4	
COc1ccc2ncc(F)c(CCCN3CCN(CCSc4cccs4)C[C@@H]3C(=O)NC(=O)CC(=O)O)c2c1			12.5 µg/mL and 21.8 µM	21.8 µM and 12.5 µg/mL	0.5			
COc1ccc2ncc(F)c(/C=C/CN3CCN(CCSc4cccs4)C[C@@H]3C(=O)O)c2c1	1.81	0.68	0.8 µg/mL and 1.6 µM	3.1 µM and 1.5 µg/mL	< 30			
